# Reference: ChEMBL document CHEMBL4414574, “Structure-Based Discovery and Development of a Series of Potent and Selective Bromodomain and Extra-Terminal Protein Inhibitors” (J Med Chem, 2019)
# Active and inactive are the calls of the source. No cut-off for these calls is given here.
# Columns and labels:
# [1] = tested on: MV4-11; assay: Induction of apoptosis in human MV4-11 cells assessed as increase in cleaved caspase-9 level after 24 hrs by Western blot analysis; type: functional, cell-based
# In short: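 MV4-11 cells exposed to test agent at the indicated doses for 24 h. Lysates immunoblotted for full-length and cleaved caspase-3, -7, -8 and -9, with GAPDH as the loading reference.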
# [2] = molecular target: Bromodomain-containing protein 4 (Homo sapiens, UniProt O60885); assay: Inhibition of BRD4 in human MV4-11 cells assessed as reduction in BCL2 phosphorylation at Thr56 residues after 24 hrs by Western blot analysis; type: cell-based
# In short: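 MV4-11 cells exposed to graded doses for 24 h; lysates immunoblotted for phospho-BCL2, with GAPDH as loading control.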
# [3] = AUC (0 to infinity) in rat plasma at 50 mg/kg, po; type: ADME, organism-based; parameters: dose 50 mg/kg, time infinity, route oral
# In short: (§1)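 Compound was given orally or intravenously in 1% DMSO/0.5% HPMC vehicle. Concentrations in plasma, or in brain where stated, gave Tmax, Cmax, T1/2, AUC0-t and AUC0-inf.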
# [4] = tested on: BT-549; assay: Antiproliferative activity against human BT549 cells after 72 hrs by CCK8 or SRB assay; type: functional, cell-based
# [5] = tested on: NCI-H1299; assay: Antiproliferative activity against human NCI-H1299 cells after 72 hrs by CCK8 or SRB assay; type: functional, cell-based
# [6] = AUC (0 to t) in rat plasma at 3 mg/kg, iv; type: ADME, organism-based; in short: as §1
# [7] = tested on: MV4-11; assay: Induction of apoptosis in human MV4-11 cells assessed as reduction in BCL-2 level after 24 hrs by Western blot analysis; type: functional, cell-based
# In short: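 MV4-11 cells exposed to compound at the indicated doses for 24 h; lysates probed by Western blotting for the target protein, with GAPDH as loading control.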
# [8] = molecular target: ATPase family AAA domain-containing protein 2 (Homo sapiens) (UniProt Q6PL18); assay: Binding affinity to human partial length ATAD2A (Q981 to R1108 residues) expressed in Escherichia coli BL21 cells assessed as residual binding level at 1 uM measured after 1 hr by quantitative PCR based BROMOscan assay relative to control
# ATPase family AAA domain-containing protein 2 (Homo sapiens), sequence (Q6PL18 whole entry, the tested form may be a part): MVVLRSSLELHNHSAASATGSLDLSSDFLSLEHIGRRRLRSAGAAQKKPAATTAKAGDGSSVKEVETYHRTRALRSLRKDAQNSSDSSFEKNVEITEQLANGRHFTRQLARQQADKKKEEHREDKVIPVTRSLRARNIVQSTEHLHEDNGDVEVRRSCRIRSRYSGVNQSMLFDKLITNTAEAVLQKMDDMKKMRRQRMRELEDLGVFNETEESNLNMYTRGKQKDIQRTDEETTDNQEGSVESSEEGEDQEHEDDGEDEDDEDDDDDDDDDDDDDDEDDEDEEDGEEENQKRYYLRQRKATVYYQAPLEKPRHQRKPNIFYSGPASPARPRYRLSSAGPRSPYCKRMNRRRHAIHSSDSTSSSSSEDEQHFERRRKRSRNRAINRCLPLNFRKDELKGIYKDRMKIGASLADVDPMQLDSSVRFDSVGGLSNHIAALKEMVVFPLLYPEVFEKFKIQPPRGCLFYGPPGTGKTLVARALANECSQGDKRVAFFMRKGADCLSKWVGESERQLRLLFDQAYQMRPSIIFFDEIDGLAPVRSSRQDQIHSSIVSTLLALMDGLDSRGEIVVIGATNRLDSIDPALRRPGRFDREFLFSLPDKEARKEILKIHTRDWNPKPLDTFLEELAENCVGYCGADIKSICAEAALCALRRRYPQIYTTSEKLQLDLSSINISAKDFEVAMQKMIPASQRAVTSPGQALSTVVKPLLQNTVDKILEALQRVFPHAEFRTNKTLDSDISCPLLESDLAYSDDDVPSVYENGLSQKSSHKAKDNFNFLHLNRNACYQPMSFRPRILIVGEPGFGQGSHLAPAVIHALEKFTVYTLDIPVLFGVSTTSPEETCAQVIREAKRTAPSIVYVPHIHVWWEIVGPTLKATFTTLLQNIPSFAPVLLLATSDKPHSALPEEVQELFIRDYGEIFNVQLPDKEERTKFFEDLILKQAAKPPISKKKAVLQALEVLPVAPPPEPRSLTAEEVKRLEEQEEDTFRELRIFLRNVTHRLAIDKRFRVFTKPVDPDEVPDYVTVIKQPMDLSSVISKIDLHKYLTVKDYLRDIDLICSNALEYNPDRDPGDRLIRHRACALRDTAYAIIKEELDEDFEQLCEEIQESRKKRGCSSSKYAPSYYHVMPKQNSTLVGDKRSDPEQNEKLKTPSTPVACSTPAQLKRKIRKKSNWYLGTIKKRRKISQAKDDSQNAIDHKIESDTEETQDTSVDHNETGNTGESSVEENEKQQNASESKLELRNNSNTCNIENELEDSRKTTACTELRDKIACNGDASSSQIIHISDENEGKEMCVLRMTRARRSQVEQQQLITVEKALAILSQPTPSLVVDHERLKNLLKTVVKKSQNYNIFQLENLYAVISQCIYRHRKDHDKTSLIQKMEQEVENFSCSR
# In short: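 A BROMOScan competition-binding panel of 32 bromodomains was run at a single 1 μM compound concentration. Results are primary-screen 'Percent Control', where lower values indicate stronger binding.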
# [9] = Tmax in dog plasma at 3 mg/kg, po; type: ADME, organism-based, Canis lupus familiaris
# In short: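 Oral dosing in 1% DMSO/0.5% HPMC vehicle (dog 3 mg/kg; rat 10 mg/kg); plasma drug levels measured.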
# [10] = Drug uptake in tumor of Balb/c nude mouse xenografted with human MV4-11 cells at 25 to 50 mg/kg, po measured after 8 hrs; type: ADME, organism-based, Neoplasm; details: in vivo
# In short: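 MV4-11 xenografts in BALB/c nude mice given oral compound; drug concentrations in plasma and tumor tissue measured at 1 h and 8 h after dosing.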
# [11] = tested on: MV4-11; assay: Induction of apoptosis in human MV4-11 cells after 24 hrs by Annexin V staining based assay; type: functional, cell-based
# [12] = molecular target: Protein polybromo-1 (Homo sapiens) (UniProt Q86U86); assay: Binding affinity to human partial length PB1 bromodomain 2 (S178 to E291 residues) expressed in Escherichia coli BL21 cells assessed as residual binding level at 1 uM measured after 1 hr by quantitative PCR based BROMOscan assay relative to control
# Protein polybromo-1 (Homo sapiens), sequence (Q86U86 whole entry, the tested form may be a part): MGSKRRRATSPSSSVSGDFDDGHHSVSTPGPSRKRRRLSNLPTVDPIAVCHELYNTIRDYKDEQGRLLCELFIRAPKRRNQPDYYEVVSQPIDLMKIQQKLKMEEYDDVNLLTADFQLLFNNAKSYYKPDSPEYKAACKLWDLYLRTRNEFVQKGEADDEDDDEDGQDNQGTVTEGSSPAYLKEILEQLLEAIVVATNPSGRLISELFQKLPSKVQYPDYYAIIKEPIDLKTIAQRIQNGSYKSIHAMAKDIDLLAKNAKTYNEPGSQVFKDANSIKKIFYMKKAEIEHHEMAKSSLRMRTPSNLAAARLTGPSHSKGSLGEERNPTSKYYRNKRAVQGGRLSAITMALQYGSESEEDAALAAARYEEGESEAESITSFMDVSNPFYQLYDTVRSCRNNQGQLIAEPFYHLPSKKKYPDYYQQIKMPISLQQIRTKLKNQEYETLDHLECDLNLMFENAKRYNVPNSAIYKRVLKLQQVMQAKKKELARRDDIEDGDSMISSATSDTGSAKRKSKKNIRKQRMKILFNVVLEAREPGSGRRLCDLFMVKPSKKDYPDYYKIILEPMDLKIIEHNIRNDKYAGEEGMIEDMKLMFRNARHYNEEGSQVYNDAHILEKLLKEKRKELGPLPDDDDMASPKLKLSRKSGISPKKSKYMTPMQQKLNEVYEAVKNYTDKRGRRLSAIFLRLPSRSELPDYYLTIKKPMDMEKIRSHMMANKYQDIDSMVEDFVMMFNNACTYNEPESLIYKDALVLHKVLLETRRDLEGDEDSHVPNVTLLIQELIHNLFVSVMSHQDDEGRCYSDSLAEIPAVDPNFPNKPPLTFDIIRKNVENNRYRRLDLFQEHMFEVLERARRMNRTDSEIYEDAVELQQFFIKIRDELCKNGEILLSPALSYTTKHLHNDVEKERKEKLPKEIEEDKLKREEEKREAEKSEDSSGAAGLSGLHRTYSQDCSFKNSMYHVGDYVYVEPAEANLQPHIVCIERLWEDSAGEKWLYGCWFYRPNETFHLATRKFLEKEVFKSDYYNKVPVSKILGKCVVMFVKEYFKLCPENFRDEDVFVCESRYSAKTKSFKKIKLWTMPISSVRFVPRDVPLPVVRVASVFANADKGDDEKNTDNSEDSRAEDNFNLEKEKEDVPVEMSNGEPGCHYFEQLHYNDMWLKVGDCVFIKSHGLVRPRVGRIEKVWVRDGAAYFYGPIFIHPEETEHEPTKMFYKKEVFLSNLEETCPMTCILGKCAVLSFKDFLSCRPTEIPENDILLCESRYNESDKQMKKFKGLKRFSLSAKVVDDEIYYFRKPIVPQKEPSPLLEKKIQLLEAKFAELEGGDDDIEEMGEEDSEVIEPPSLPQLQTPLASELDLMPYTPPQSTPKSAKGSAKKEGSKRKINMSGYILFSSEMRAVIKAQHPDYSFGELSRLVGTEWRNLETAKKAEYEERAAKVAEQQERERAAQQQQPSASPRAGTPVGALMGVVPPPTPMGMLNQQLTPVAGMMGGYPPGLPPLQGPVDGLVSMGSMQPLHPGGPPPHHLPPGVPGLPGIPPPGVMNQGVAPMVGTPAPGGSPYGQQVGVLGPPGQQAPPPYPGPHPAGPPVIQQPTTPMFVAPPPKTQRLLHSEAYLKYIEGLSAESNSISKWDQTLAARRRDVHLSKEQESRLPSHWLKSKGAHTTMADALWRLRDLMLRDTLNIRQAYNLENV
# In short: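 Bromodomain panel screen (32 bromodomains) run at 1 μM single concentration; primary binding reported as 'Percent Control', lower values meaning stronger interaction.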
# [13] = Tmax in ICR mouse plasma at 50 mg/kg, po administered via gavage measured after 0.25 to 24 hrs by UPLC/MS analysis; type: ADME, organism-based
# In short: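 Male ICR mice dosed orally at 50 mg/kg in 1% DMSO/0.5% HPMC; drug measured in plasma and brain.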
# [14] = molecular target: Proto-oncogene tyrosine-protein kinase Src (Homo sapiens) (UniProt P12931); assay: Inhibition of Src (unknown origin) at 10 uM using poly (Glu, Tyr) 4:1 as substrate after 60 mins by ELISA
# Proto-oncogene tyrosine-protein kinase Src (Homo sapiens), sequence (P12931 2-536 limits assumed): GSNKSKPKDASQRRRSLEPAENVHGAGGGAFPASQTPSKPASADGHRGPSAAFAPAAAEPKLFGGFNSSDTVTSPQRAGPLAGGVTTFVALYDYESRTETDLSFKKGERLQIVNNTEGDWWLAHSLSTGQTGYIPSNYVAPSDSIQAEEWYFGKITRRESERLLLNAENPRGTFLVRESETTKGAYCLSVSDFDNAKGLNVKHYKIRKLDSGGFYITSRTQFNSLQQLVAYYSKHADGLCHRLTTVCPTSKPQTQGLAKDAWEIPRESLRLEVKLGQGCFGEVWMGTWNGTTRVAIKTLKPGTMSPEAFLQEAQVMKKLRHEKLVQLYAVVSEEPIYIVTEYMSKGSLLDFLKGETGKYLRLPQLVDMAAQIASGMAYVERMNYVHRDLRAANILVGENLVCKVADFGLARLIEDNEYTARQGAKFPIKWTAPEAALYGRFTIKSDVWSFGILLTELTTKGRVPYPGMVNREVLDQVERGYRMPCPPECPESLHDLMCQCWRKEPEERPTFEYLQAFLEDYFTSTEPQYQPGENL
# [15] = Cmax in rat plasma at 50 mg/kg, po; type: ADME, organism-based; parameters: dose 50 mg/kg, route oral
structure (smiles),measurement,setting,value
Cc1ccc(-n2nc(C(=O)N3C[C@@H](C)N[C@@H](C)C3)nc2-c2ccc3c(c2)N(C2CCCC2)[C@H](C)C(=O)N3C)cc1,Activity,[1],Dose-dependent effect
same,inhibition,[2],Dose-dependent effect
same,AUC(0-inf),[3],4310 ng·h/mL
same,Activity,[4],Active
same,Activity,[5],Active
same,AUC(0-t),[6],2010 ng·h/mL
same,Activity,[7],Dose-dependent effect
same,Activity,[8],70 to 100%
same,Tmax,[9],30 min
same,Drug uptake,[10],Active
same,Activity,[11],Dose-dependent effect
same,Activity,[12],70 to 100%
same,Tmax,[13],60 min
same,inhibition,[14],Active
same,Cmax,[15],1250 ng/mL
